Assay results reported in ChEMBL document CHEMBL6078712, “Triterpenoid phthalimides as selective anti-cancer agents targeting mitochondrial apoptosis” (Eur J Med Chem, 2025).
Active and inactive are the calls of the source. No cut-off for these calls is given here.

Assays:
[1] = Metabolic stability in human liver microsomes assessed as parent compound remaining at 2 uM incubated for 60 mins in presence of NADPH by RF-MS analysis; format: ADME, Microsome; settings: read-out: Stability
Method in brief: (§1)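 Human plasma stability, plasma protein binding and liver microsome stability, each run in triplicate. Error deviations below 10 %.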

CCRF-CEM [2] = assay: Inhibition of DNA synthesis in human CCRF-CEM cells at 1 times IC50 incubated for 24 hrs by BrdU incorporation based flow cytometry; format: functional
Method in brief: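 Fixed in ice-cold 70 % ethanol, DNA denatured in 2 M HCl for 30 min, neutralised with borax. Stained with anti-BrdU plus FITC secondary, then PI/RNase A for 1 h. Flow cytometry; % BrdU-positive cells.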

[3] = Stability in human plasma assessed as compound remaining at 2 uM incubated for 15 mins by RF-MS analysis; format: ADME, cell-free; settings: read-out: Stability; method in brief: as §1
CCRF-CEM [4] = assay: Induction of cell cycle arrest in human CCRF-CEM cells assessed as downregulation of Cyclin D expression at 5 times IC50 incubated for 24 hrs by Western blotting analysis; format: functional, cell-based
Method in brief: (§2)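 30 µg protein per lane on SDS-PAGE, transferred to nitrocellulose, blocked in 5 % BSA/TBS-Tween. Primary antibodies overnight at 4 °C (Akt, P-Akt Ser473, STAT-3, caspase-3, PARP, cyclin D, cyclin A, Bcl-xL, Bak, Bid, Bim), then HRP secondary and ECL detection. GAPDH as loading control.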

CCRF-CEM [5] = assay: Induction of cell cycle arrest in human CCRF-CEM cells assessed as downregulation of total AKT expression at 5 times IC50 incubated for 24 hrs by Western blotting analysis; format: functional, cell-based; method in brief: as §2
CCRF-CEM [6] = assay: Induction of cell cycle arrest in human CCRF-CEM cells assessed as downregulation of total STAT3 expression at 5 times IC50 incubated for 24 hrs by Western blotting analysis; format: functional, cell-based; method in brief: as §2
CCRF-CEM [7] = assay: Induction of apoptosis in human CCRF-CEM cells assessed as viable cells at 1 times IC50 incubated for 24 hrs by Annexin V-FITC and PI staining based flow cytometric analysis (reference value: 97.4 %); format: functional
Method in brief: (§3)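 Washed in Ca2+-containing binding buffer, then stained 15 min at room temperature in the dark with Annexin V-FITC and propidium iodide (PI at half the kit-recommended level). Read at once by flow cytometry with a 488 nm laser, ≥10,000 cells. Debris excluded; quadrants viable, early apoptotic, late apoptotic/necrotic, necrotic. Three independent experiments.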

CCRF-CEM [8] = assay: Induction of apoptosis in human CCRF-CEM cells assessed as downregulation of caspase-3 expression at 5 times IC50 incubated for 24 hrs by Western blotting analysis; format: functional, cell-based; method in brief: as §2
CCRF-CEM [9] = assay: Induction of apoptosis in human CCRF-CEM cells assessed as early apoptotic cells at 1 times IC50 incubated for 24 hrs by Annexin V-FITC and PI staining based flow cytometric analysis (reference value: 2.1 %); format: functional; method in brief: as §3
K562 = assay: Cytotoxicity against human K562 cells assessed as inhibition of cell growth incubated for 72 hrs by MTS assay; format: functional, cell-based; settings: K562, 72 h
Method in brief: (§4)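 MTS assay on eight human cancer lines and two non-tumour fibroblast lines. IC50 is the concentration that inhibits cell growth by 50 %. SD typically up to 15 % of the mean.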

CCRF-CEM [10] = assay: Induction of apoptosis in human CCRF-CEM cells assessed as late apoptotic cells at 5 times IC50 incubated for 24 hrs by Annexin V-FITC and PI staining based flow cytometric analysis (reference value: 0.4 %); format: functional; method in brief: as §3
CCRF-CEM [11] = assay: Induction of apoptosis in human CCRF-CEM cells assessed as early apoptotic cells at 5 times IC50 incubated for 24 hrs by Annexin V-FITC and PI staining based flow cytometric analysis (reference value: 2.1 %); format: functional; method in brief: as §3
Mitochondrial membrane [12] = assay: Induction of mitochondrial membrane potential depolarization in human CCRF-CEM cells assessed as fold increase in fluorescence intensity at 5 times IC50 incubated for 24 hrs by JC-1 staining based flow cytometry; format: cell membranes
[13] = Stability in human plasma assessed as compound remaining at 2 uM incubated for 30 mins by RF-MS analysis; format: ADME, cell-free; settings: read-out: Stability; method in brief: as §1
[14] = Metabolic stability in human liver microsomes assessed as parent compound remaining at 2 uM incubated for 15 mins in presence of NADPH by RF-MS analysis; format: ADME, Microsome; settings: read-out: Stability; method in brief: as §1
CCRF-CEM [15] = assay: Induction of apoptosis in human CCRF-CEM cells assessed as downregulation of BCL-XL expression at 5 times IC50 incubated for 24 hrs by Western blotting analysis; format: functional, cell-based; method in brief: as §2
CCRF-CEM [16] = assay: Induction of apoptosis in human CCRF-CEM cells assessed as upregulation of BIM expression at 1 to 5 times IC50 incubated for 24 hrs by Western blotting analysis; format: functional, cell-based; method in brief: as §2
[17] = Stability in human plasma assessed as compound remaining at 2 uM incubated for 60 mins by RF-MS analysis; format: ADME, cell-free; settings: read-out: Stability; method in brief: as §1
CCRF-CEM [18] = assay: Induction of apoptosis in human CCRF-CEM cells assessed as necrotic cells at 5 times IC50 incubated for 24 hrs by Annexin V-FITC and PI staining based flow cytometric analysis (reference value: 0.4 %); format: functional; method in brief: as §3
CCRF-CEM [19] = assay: Induction of apoptosis in human CCRF-CEM cells assessed as upregulation of BID expression at 1 to 5 times IC50 incubated for 24 hrs by Western blotting analysis; format: functional, cell-based; method in brief: as §2
CCRF-CEM [20] = assay: Induction of cell cycle arrest in human CCRF-CEM cells assessed as downregulation of AKT phosphorylation at 5 times IC50 incubated for 24 hrs by Western blotting analysis; format: functional, cell-based; method in brief: as §2
[21] = Plasma protein binding in human assessed as fraction bound at 10 uM incubated for 4 hrs by rapid equilibrium dialysis based RF-MS analysis; format: ADME, cell-free; settings: read-out: PPB (converted); method in brief: as §1
CCRF-CEM [22] = assay: Inhibition of RNA synthesis in human CCRF-CEM cells at 5 times IC50 incubated for 24 hrs by BrU incorporation based flow cytometry; format: functional
Method in brief: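 Fixed in 1 % paraformaldehyde/0.05 % NP-40 (15 min at room temperature, then 4 °C overnight). Stained with cross-reacting anti-BrdU plus FITC secondary (45 min each), then PI/RNase A. Flow cytometry; % BrU-positive cells.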

CCRF-CEM [23] = assay: Induction of cell cycle arrest in human CCRF-CEM cells assessed as increase in accumulation of G0/G1 phase at 1 times IC50 incubated for 24 hrs by RNase/PI staining based flow cytometry; format: functional
Method in brief: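 Propidium iodide staining and flow cytometry with a 488 nm laser, ≥10,000 intact cells. Phase proportions compared with untreated cells; SEM of three independent experiments.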

[24] = Metabolic stability in human liver microsomes assessed as parent compound remaining at 2 uM incubated for 30 mins in presence of NADPH by RF-MS analysis; format: ADME, Microsome; settings: read-out: Stability; method in brief: as §1
[25] = Stability in human plasma assessed as compound remaining at 2 uM incubated for 120 mins by RF-MS analysis; format: ADME, cell-free; settings: read-out: Stability; method in brief: as §1
Mitochondrial membrane [26] = assay: Induction of mitochondrial membrane potential depolarization in human CCRF-CEM cells assessed as fold increase in fluorescence intensity incubated for 24 hrs by JC-1 staining based flow cytometry; format: cell membranes
A549 = assay: Cytotoxicity against human A549 cells assessed as inhibition of cell growth incubated for 72 hrs by MTS assay; format: functional, cell-based; settings: A549, 72 h; method in brief: as §4
[27] = Cytotoxicity against human BJ cells assessed as inhibition of cell growth incubated for 72 hrs by MTS assay; format: toxicity, cell-based; method in brief: as §4
[28] = Cytotoxicity against human K562-Tax cells assessed as inhibition of cell growth incubated for 72 hrs by MTS assay; format: functional, cell-based; method in brief: as §4

CC(=O)O[C@H]1CC[C@]2(C)[C@H]3CC[C@@H]4[C@H]5[C@H](c6cc7c(c(-c8ccccc8)c6)C(=O)N(c6cc[nH]n6)C7=O)CC[C@]5(C(=O)O)CC[C@@]4(C)[C@]3(C)CC[C@H]2C1(C)C
remaining at 1 h, 2 µM [1]: 81%
inhibition (INH) (CCRF-CEM [2]): 23.6%
remaining at 0.25 h, 2 µM [3]: 97%
Activity (CCRF-CEM [4]): Active
Activity (CCRF-CEM [5]): Active; Slight Activity Observed
Activity (CCRF-CEM [6]): Active
Activity (CCRF-CEM [7]): 92.8%
Activity (CCRF-CEM [8]): Active
Activity (CCRF-CEM [9]): 4.8%
IC50 (K562): 14.5 µM
Activity (CCRF-CEM [10]): 5.5%
Activity (CCRF-CEM [11]): 7.9%
fold change (FC) (Mitochondrial membrane [12]): > 20
remaining at 0.5 h, 2 µM [13]: 91%
remaining at 0.25 h, 2 µM [14]: 99%
Activity (CCRF-CEM [15]): Active
Activity (CCRF-CEM [16]): Active
remaining at 1 h, 2 µM [17]: 92%
Activity (CCRF-CEM [18]): 0.1%
Activity (CCRF-CEM [19]): Active
Activity (CCRF-CEM [20]): Active
fraction unbound at 4 h, 10 µM [21]: 0.121
inhibition (INH) (CCRF-CEM [22]): 47.4%
Activity (CCRF-CEM [23]): Active; Slight Increased Activity Observed
remaining at 0.5 h, 2 µM [24]: 99%
remaining at 2 h, 2 µM [25]: 86%
Activity (Mitochondrial membrane [26]): Dose-dependent-effect
IC50 (A549): 18.9 µM
IC50 at 72 h [27]: 31.8 µM
IC50 [28]: 13.3 µM
